# Compounds with a hit are over-represented: about 2.6% of the library has one in this group of screens.
# E-selectin induc – induces E-selectin expression in human endothelial cells; HUVEC E-selectin immunofluorescence imaging; normalized: neutral wells 0, TNF-alpha wells 100; hit rate 0.37% among 260,000; activation, % at 7.58 µM; P16581;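 active = mean E-selectin-positive cell signal at least 10% of the positive control, reached in at least 60% of replicates, without over 20% cell loss; inconclusive = no rule given, readout overlaps actives, possibly toxicity-flagged; inactive = the rest, including those meeting only one limit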
#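 Assay system: HUVEC primary endothelial cells. Input: 3,000 HUVEC seeded per well. Doses: one compound dose added by pin transfer. Read-out basis: % PE-positive cells. Benchmarks: TNF-alpha high, DMSO low. Detection: immunofluorescence imaging. Buffer or medium: EGM-2, gelatin.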
# F508del corr – correctors of CFTR F508del function in bronchial epithelial cells | CFBE cells, YFP halide quenching; stimulated with forskolin plus potentiator P3; % fluorescence drop versus neutral controls | activity (quench increase), % at 7.58 µM | hit rate 0.36% among 350,000 | AID 720511;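 active = mean added fluorescence quench of at least 8% versus neutral control, with both replicates also reaching 8%; inconclusive = only one of the mean or replicate conditions met; inactive = mean below 8% and not both replicates reaching 8%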;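 also: cells transiently co-express mutant CFTR-F508del with the halide-sensitive YFP; corrector assay measuring rescue of mutant channel to the surface after 24 h compound exposure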
# INS-1E GSIS act – primary screen for activators of insulin secretion dependent on glucose, INS-1E cells, GLuc reporter luminescence; activation, % at 16.6 µM; hit rate 0.61% among 370,000; INS-1E GLuc reporter insulin secretion, 2-3 h;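 active = lowest replicate activation of at least 40%, so every replicate reaches that level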
# ERAP1 inh – ERAP1 (human) enzyme inhibition; Q9NZ08; recombinant ERAP1, Leu-AMC fluorescence, 60 min; inhibition, % at 10.7 µM; hit rate 0.15% among 340,000;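 active = mean replicate inhibition of at least 30%, or all replicates individually reaching that 30% level; inactive = mean below 30% and not every replicate reaching it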
# miR122 inh – inhibitors of miR-122 in Huh7 cells. hit rate 0.3% among 340,000. Huh7 miR-122 Renilla luciferase sensor, 48 h; neutral wells = 0, positive control = 100. activation (reporter increase), % at 12.5 µM. AID 602342;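 active = mean replicate activation score at least 90 and every replicate individually at or above 90; inconclusive = only one of the two criteria met; inactive = neither criterion met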;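 also: higher luciferase means less miR-122 activity so hits act as miR-122 inhibitors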
# DENV2 CPE rescue – DENV2-induced cell death inhibition | CPE inhibition, % at 9.99 µM | hit rate 1.7% among 350,000 | AID 651640 | DENV2-infected cells, cytopathic effect rescue, plate reader; in the data active = CPE inhibition above about 20%, passing the limit was not always enough; inconclusive = no clear call, values can overlap the other calls; tested in BHK-21 cells
# Hits are given with their value; – = inactive; ? = inconclusive; · = no result shown.
SMILES,E-selectin induc,F508del corr,INS-1E GSIS act,ERAP1 inh,miR122 inh,DENV2 CPE rescue
C[C@@H]1CCCCO[C@H](CN(C)C(=O)Nc2ccc(C(F)(F)F)cc2)[C@H](C)CN([C@H](C)CO)C(=O)c2cc(NS(C)(=O)=O)ccc2O1,–,–,–,–,–,–
Cc1nc2c(sc3nc4c(cc32)COC(C)(C)C4)c(=O)n1CC(=O)NCc1ccco1,·,13,–,–,–,·
O=C(NC1CCCCC1)c1cccc2c1C(=O)c1ccc(N3CCCC3)cc1S2(=O)=O,–,–,–,–,–,·
C[C@@H]1CN([C@H](C)CO)S(=O)(=O)c2ccc(C#CC3CCCC3)cc2O[C@@H]1CN(C)C(=O)Nc1cc(F)ccc1F,–,–,–,–,–,–
CCCCC1=CC2=C(c3ccco3)C(=O)C(C)(OC(=O)c3ccc(OC)cc3)C(=O)C2=CN1C1CC1 (stereo not drawn),–,–,–,–,–,52.9
CC(=O)NC(c1cccc(F)c1)c1nc(-c2ccc(N(C)C)cc2)cs1 (stereo not drawn),–,–,–,–,–,26
COc1ccc(OC)c(S(=O)(=O)Nc2ccccc2C(F)(F)F)c1,·,·,·,·,116,·
COc1ccc(-c2[nH]c3ccccc3c2SCCNC(=O)c2cc3ccccc3oc2=O)cc1,–,–,·,–,–,–
C[C@H]1CN([C@@H](C)CO)C(=O)Cc2cc(NC(=O)Nc3ccc(F)cc3)ccc2O[C@H]1CN(C)S(=O)(=O)c1ccc(Cl)cc1,–,–,–,–,–,43
C=C(C)CN1CCN(c2ccc(N3C(=O)CCCC3=O)cc2[N+](=O)[O-])CC1,–,–,50,·,–,–
O=C(C1CCC1)N1CC[C@@H]2[C@H](CO)Nc3ccc(C4=CCCCC4)cc3[C@@H]21,·,·,–,·,·,·
O=C(O)CSc1ncccc1C(=O)O,–,–,–,–,·,46
N#C[C@H]1[C@@H](c2ccccc2-c2ccc(F)cc2)[C@@H](CO)N1c1ncc(-c2ccccc2)s1,–,–,–,–,·,23
CCOc1ncccc1C(=O)NCc1cccc(OC)c1,·,·,88,·,–,·
CCCCCCC(=O)O,·,–,·,–,–,58
C[C@H](CO)N1C[C@H](C)[C@@H](CN(C)CC2CC2)OCCCC[C@H](C)Oc2ccc(NC(=O)Nc3ccc(F)cc3)cc2C1=O,–,–,–,–,–,–
C=CCN1C(=O)c2n[nH]c(COC)c2C1c1ccc(F)cc1 (stereo not drawn),–,–,65,–,·,–
Cc1ccc(-c2ccc3c(c2)O[C@@H](CN(C)CC2CCCC2)[C@H](C)CN([C@@H](C)CO)S3(=O)=O)cc1,–,–,–,–,–,–
Cc1cc(C(=O)N/N=C/c2ccc(N(C)C)cc2)c2ccccc2n1,·,8.3,–,–,·,–
Cc1c(Cc2ccccc2)sc(NC(=O)c2ccco2)c1C(N)=O,·,·,86,·,–,·
O=C(C[C@H]1C[C@H]2c3cc(NC(=O)Cc4ccncc4)ccc3O[C@H]2[C@@H](CO)O1)NCCN1CCCCC1,–,–,–,–,–,–
N#C[C@@H]1[C@@H](c2ccccc2-c2ccc(F)cc2)[C@H](CO)N1c1ncc(-c2ccccc2)s1,–,–,–,–,·,76
C[C@@H]1CN([C@@H](C)CO)S(=O)(=O)c2ccc(-c3ccncc3)cc2O[C@@H]1CN(C)C(=O)CC1CC1,–,–,–,–,–,–
C[C@@H]1CN([C@@H](C)CO)C(=O)c2cc(-c3ccccc3F)cnc2O[C@@H]1CN(C)C(=O)C1CC1,–,–,–,–,–,–
CCCCCCCC/C=C\CCCCCCCC(=O)O,–,–,·,–,–,–
O=c1cc(-c2ccncc2)oc2c1ccc1ccccc12,–,–,47,–,–,–
Fc1ccc(-c2cc(C(F)(F)F)nc(-n3cncn3)n2)cc1,·,·,52,·,–,·
CCN(C[C@H]1[C@H](c2ccccc2)[C@H](CO)N1CC1CC1)C(=O)c1ccccn1,–,–,–,–,–,–
COc1ccc(NC(=O)Nc2ccc3c(c2)CC(=O)N([C@H](C)CO)C[C@@H](C)[C@@H](CN(C)Cc2ccc(C(=O)O)cc2)O3)cc1,–,–,–,–,–,–
COc1ccc(S(=O)(=O)Nc2ccc3c(c2)COC3=O)cc1OC,·,·,·,·,150,·

# From PubChem BioAssay
